Compound activity: PubChem BioAssay, The Scripps Research Institute Molecular Screening Center
TAAR1 agonist: human TAAR1 agonists, primary screen, Fluo-8 calcium fluorescence, CHO RD-HGA16 cells; 360,000 compounds, 0.99% hits; vehicle wells 0%, saturating PEA agonist 100%; Trace amine-associated receptor 1 (Homo sapiens), Q96RJ0; activation, % at 3 µM;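 active = activation above the mean activation of all test compounds in the run plus 3 SD, cut at about 38% in these data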
Target sequence (Q96RJ0 whole entry, looked up): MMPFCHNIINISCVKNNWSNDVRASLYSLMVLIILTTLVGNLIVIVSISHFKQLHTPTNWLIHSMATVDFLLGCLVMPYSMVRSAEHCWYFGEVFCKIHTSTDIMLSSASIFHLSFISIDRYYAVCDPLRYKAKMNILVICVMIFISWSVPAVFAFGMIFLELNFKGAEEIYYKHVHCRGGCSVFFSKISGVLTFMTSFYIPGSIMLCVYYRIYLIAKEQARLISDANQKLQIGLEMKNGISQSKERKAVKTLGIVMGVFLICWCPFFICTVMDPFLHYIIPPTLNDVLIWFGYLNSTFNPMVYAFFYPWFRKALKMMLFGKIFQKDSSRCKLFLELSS
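Signal – calcium-sensitive Fluo-8 signal, excitation 470-495, emission 515-575 nm · System – RD-HGA16 (CHO) cells co-expressing Gα16 and hTAAR1 · Incubation – 17-24 h seeding, 75 min 37 °C dye, 30 min RT · Compound dosing – 3 µM single concentration · Repeats – no replicates (n 1)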
TAAR1 antagonist: human TAAR1 antagonists, primary screen, Fluo-8 calcium fluorescence, CHO RD-HGA16 cells; Trace amine-associated receptor 1 (Homo sapiens), Q96RJ0; antagonist; inhibition, % at 3 µM; 360,000 compounds, 1.5% hits; AID 624466, 2012;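 active = inhibition above a per-plate cutoff, the mean inhibition of test compounds on that plate plus 3 SD, cut at about 49% in these data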;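 note: 0% = DMSO plus EC80 beta-PEA response and 100% = DMSO alone without agonist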
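Material: CHO RD-HGA16 cells bearing hTAAR1; compound dosing: one-point dosing, 3 µM nominal final; schedule: dye loading 75 min at 37 °C, then 30 min room temperature; measured by: calcium fluorescence with Fluo-8; control set: vehicle and agonist controls; replication: n of 1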
HCV core dimer: inhibitors of HCV core protein dimerization, primary screen, biochemical, TR-FRET, high-throughput | TR-FRET GST/Flag-core106 dimerization, 1536-well | inhibition, % at 5 µM | 300,000 compounds, 0.33% hits | AID 1899, 2009;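 active = inhibition above the mean of all tested compounds plus 3 SD, set per screening campaign, cut at about 45% in these data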
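Assay system: tagged HCV core106 pair (GST and Flag); medium: KF-containing HEPES buffer, pH 7.45, DTT, CHAPS, BSA; also added: Eu donor and XL665 acceptor anti-tag antibodies; dosing: 5 µM single dose; timing: compound-protein-antibody incubation 4 h at 22.5 °C; signal: TR-FRET 671 and 617 nm emission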
rCAG RNA binder: binders of r(CAG) RNA repeats, primary screen, biochemical, fluorescence. AID 651821, 2012. r(CAG) RNA repeat, TO-PRO-1 dye displacement fluorescence. inhibition, % at 3 µM. 370,000 compounds, 1.3% hits;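 active = inhibition above the plate cutoff, the mean of all test compounds on that plate plus 3 SD, cut at about 35% in these data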;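 note: 0% = DMSO alone and 100% = 100 µM mitoxantrone as full dye displacement; higher means more dye released from RNA so lower well fluorescence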
HCV NS3 hel inh: inhibitors of HCV NS3 helicase, primary screen, biochemical, Cy5 molecular beacon fluorescence; Hepatitis C virus NS3 helicase; NS3 helicase DNA unwinding; inhibition, % at 10.9 µM; 290,000 compounds, 0.56% hits;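 active = inhibition above the mean of all tested compounds plus 3 SD, set per campaign, cut at about 35% in these data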;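 note: 0% = DMSO wells and 100% = thioflavine S control wells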
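Assay system: hepatitis C virus NS3 helicase domain fragment enzyme. Also added: annealed dual-labelled DNA beacon duplex, ATP-started. Timing: 1 h reaction at 25 °C, ATP-initiated. Technique: Cy5 fluorescence at 0 and 60 min, beacon hairpin quenching. Evaluation: % inhibition of unwinding. Replication: one well per compound.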
An asterisk follows results filed as active; nt = no result shown. Sampled rows, rich in hits. Any-hit rate of the full collection: about 3.7%.

SMILES	TAAR1 agonist	TAAR1 antagonist	HCV core dimer	rCAG RNA binder	HCV NS3 hel inh
CC(=O)c1ccc(OCC(O)Cn2nnc3ccccc32)cc1 (stereo not drawn)	4	7	7	0	0
CC(Oc1ccc(Br)cc1)c1nc2c3ccccc3nc(=S)n2[nH]1 (stereo not drawn)	0	-25	14	36*	14
O=C(NC(C(=O)N/N=C/c1c2ccccc2cc2ccccc12)c1n[nH]c(=O)c2ccccc12)c1ccccc1 (stereo not drawn)	11	24	47*	20	-28
CCCCn1c(SCC(=O)c2ccc(OC)cc2OC)nc2cc(S(N)(=O)=O)ccc21	7	0	79*	18	2
C=CCC[C@H](Cc1ccc(F)cc1)C(=O)OC[C@H](Cc1c[nH]c2ccccc12)NC(=O)[C@@H](CC=C)CC(=O)N[C@H](CO)Cc1ccccc1	14	57*	nt	16	nt
Cc1cc(F)ccc1-c1cc(C(=O)NCc2ccc(C(F)(F)F)cc2)[nH]n1	56*	71*	nt	0	nt
Clc1ccc(-c2nnc(SCc3cccc4ccccc34)n2-c2ccc(Cl)cc2)cc1	nt	nt	nt	5	nt
CN(c1ccccc1)S(=O)(=O)c1cccc(NC(=O)c2cccc(C#N)c2)c1	21	66*	nt	4	nt
CCOC(=O)N1CCN(C(=O)C[C@@H]2C(=O)N(CCc3ccc(Cl)cc3)/C3=C/CCCCC[C@@]32C(=O)OCC)CC1	nt	nt	nt	5	nt
Cn1nc(C(=O)N2CCN(c3cccc(Cl)c3)CC2)c2c1-c1ccccc1S(=O)(=O)C2	11	42	3	1	-13
CN(C)c1ccc(NC(=O)Nc2ccc3snnc3c2)cc1	22	58*	-36	7	5
O=C(Nc1cccc(F)c1)OC1CC2CC1[C@H]1CCCCN1[C@H]2Cc1ccccc1 (stereo partly drawn)	nt	nt	nt	7	nt
Cc1nn(-c2ccccc2)c(N2CCCC2)c1/C=N/NC(=O)c1cc(-c2cccnc2)nc2ccccc12	10	51*	10	10	1
O=C1N[C@H](Cc2ccccc2)COC(=O)[C@H](Cc2ccc(F)cc2)CC/C=C/C[C@@H]1CC(=O)N(CCO)Cc1ccccc1	44*	64*	nt	8	nt
Cc1sc2ncn(CC(=O)NCCc3ccccc3)c(=O)c2c1C	42*	12	2	1	0
COCCCNC(=O)C[C@H]1C[C@@]2(C(=O)OC)C(=C[C@H](C(C)(C)C)O[C@@H]2C)N(Cc2ccco2)C1=O	nt	nt	nt	-2	nt
S=C(NCCc1ccccc1)N1CCCC1	2	-5	0	-1	nt
N=c1c(C(=O)NCc2ccco2)cc2c(=O)n3ccccc3nc2n1Cc1ccccc1	13	-10	65*	7	11
Cc1cc(NC(=O)NC(=O)c2ccccc2NC(=O)C(C)N)ccc1Oc1ncc(Br)cn1 (stereo not drawn)	43*	-7	nt	3	nt
C=CCN1[C@H](C)COc2cccc(N3CCSCC3)c2S1(=O)=O	nt	nt	nt	-1	nt
O=C(/C=C/c1cccc(Cl)c1)c1ccc([N+](=O)[O-])o1	57*	43	8	14	nt
COC(=O)C1CN(C2CCCC2)CCS(=O)(=O)N1Cc1ccc(C)cc1 (stereo not drawn)	nt	nt	nt	2	nt
Nc1ccc(Nc2ccccc2)c(S(=O)(=O)O)c1	0	-27	-15	32	25
CC[C@@]1(c2ccc(C)cc2)C(=O)N(C(=O)OC(C)C)N1C(=O)OC(C)C	nt	nt	nt	-1	nt
Cc1ccc(C)c(N(CC(=O)N/N=C/c2ccc(-c3ccc([N+](=O)[O-])cc3)o2)S(=O)(=O)c2ccccc2)c1	-3	-10	52*	19	5
SMILES	TAAR1 agonist	TAAR1 antagonist	HCV core dimer	rCAG RNA binder	HCV NS3 hel inh
O=C(NCC1CCCCC1)c1cc(S(=O)(=O)N2CCOCC2)ccc1F	39*	-26	nt	3	nt
CCc1cc2c(nc1CC)CCCN2Cc1ccc(Br)cc1	0	-2	nt	2	nt
CCOC(=O)C1=NOC(C(=O)NCCO)(C(=O)C2CC2)C1 (stereo not drawn)	nt	nt	nt	3	nt
COc1ccc(-c2cc(C(=O)NCCCN3CCOCC3)c3ccccc3n2)cc1OC	4	2	-5	-5	nt
Cc1ccc(C2CCC3(CCC(=O)N3CCOC(=O)Nc3cccc(C#N)c3)CC2)cc1 (stereo not drawn)	nt	nt	nt	4	nt
CC(C)(C)OC(=O)/C=C/[C@@H](CC1CCCC1)Sc1ccc(C(C)(C)C)cc1	nt	nt	nt	0	nt
CN(C)CCN(C(=O)/C=C/c1cccs1)c1nc2ccc(Br)cc2s1	6	56*	2	3	-84
CCc1ccc2nc(N(CCCN(C)C)C(=O)c3ccc(S(=O)(=O)N4CCCC4)cc3)sc2c1	25	6	8	-6	-33
O=C(CCC(=O)OCc1ccc(C(=O)Oc2ccccc2)cc1)Nc1cccc2ccccc12	8	49*	4	0	-2
CC(C)NC(=O)[C@]1(C#N)CC(=O)N(C)[C@@H]1c1ccccc1	nt	nt	nt	0	nt
CCOc1ccccc1N1CCN(C/C=C/c2ccc(N(C)C)cc2)CC1	37*	-9	-9	3	-1
c1coc(-c2ccnc3nc(-n4cccc4)nn23)c1	2	-7	56*	12	14
Cc1ccc(N(C)S(=O)(=O)c2c[nH]c3ccc([N+](=O)[O-])cc23)cc1	3	51*	-4	17	-12
N#CCC[C@H]1CC[C@]2(CCCN(Cc3ccccc3)C2)O1	nt	nt	nt	1	nt
CCOC(=O)CSc1nc2ccc(NC(=O)CSc3nnnn3Cc3ccccc3)cc2s1	11	53*	3	14	11
COc1cc(-c2cc(C(=O)Nc3ccc(S(=O)(=O)NCc4ccco4)cc3)c3ccccc3n2)cc(OC)c1OC	22	57*	30	19	-1
CCCCOCCCNC(=O)C[C@H]1C[C@@]2(C(=O)OC)C(=C[C@H](C(C)(C)C)O[C@@H]2C)N(CCC2=CCCCC2)C1=O	-2	-26	nt	2	nt
COCCCN1C(=O)[C@H](CC(=O)N2CCC(c3ccccc3)CC2)[C@]2(C(=O)OC)CCCCC=C12	nt	nt	nt	2	nt
CC(=O)c1ccc(NC(=O)c2ccc3c(=O)n4c(nc3c2)CCCCC4)cc1	7	8	9	8	-4
Cc1cc(C)cc(NC(=O)NCCCN2CCN(c3ccc(F)cc3)CC2)c1	nt	nt	nt	2	nt
